Results collected from several papers.
Lines come from different studies, so protocols differ.

Structure (SMILES)	species	sample	route	dose	setting	measurement	value
COCC(=O)N1CCC[C@H](C(=O)NCc2nc(-c3ccc(C#N)cc3)cs2)C1	–	Caco-2	–	–	–	efflux ratio	2.2
CN(C)C(=O)c1cc2cnc(Nc3ccc(-c4ccc5c(=O)cc(N6CCOCC6)oc5c4)cc3)nc2n1C1CCCC1.Cl	BALB/c mouse	plasma	oral	20 mg/kg	–	Tmax	54 min
COc1ccc2c(c1)CN(C(=O)CCN1CCC(Cc3ccccc3)CC1)CC[S@@+]2[O-]	male human	plasma	intravenous	0.15 mg/kg	healthy volunteers	Cmax	349 ng/mL
O=C(COc1ccc(Cl)cc1)NC12CC(c3nnc([C@H]4C[C@@H](OC(F)(F)F)C4)o3)(C1)C2	human	plasma	oral	200 mg	multiple doses, once daily, steady state, healthy volunteers	Cmax	16.2 µM
Cc1cc(-c2nccc3c2ccn3CC(=O)Nc2ccc(-c3cnccn3)cn2)ccn1	human	plasma	oral	40 mg	single dose	Cmax	0.345 µM
COc1ccc(-c2c(Nc3ccccn3)[nH]c3c(C4=CCCCC4)c(-c4ccccc4)nn3c2=O)cc1	human	plasma	oral	400 mg once daily	multiple doses, patients	Cmax	3200 ng/mL
CCOCC(=O)N1CCC[C@H](C(=O)NCc2nc(-c3ccc(C)nc3)cs2)C1	–	Caco-2	–	–	–	efflux ratio	3.8
CC(C)n1c(C2CCNCC2)nc2c([N+](=O)[O-])c(Br)c(Br)cc21	human	plasma	oral	75 mg	patients	Cmax	60.5 ng/mL
